Data from ChEMBL document CHEMBL1151448, “Comparative antianaerobic activities of doripenem determined by MIC and time-kill analysis” (2008).
≈ marks a conversion by molar mass, not a printed value.

Key:
Format in all cases: functional
Bacteroides fragilis [1] = assay: Antimicrobial activity against beta lactamase-positive Bacteroides fragilis isolated from intra-abdominal infection and pelvic inflammatory disease patients after 48 hrs by agar dilution method
How it was run: (§1)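 CLSI agar dilution on brucella blood agar supplemented with laked sheep blood, hemin and vitamin K. Inocula of about 1 × 10^5 CFU/spot were applied by Steers replicator, and plates were incubated 48 h at 35°C in an anaerobic glove box. MIC was the concentration giving marked growth reduction versus the anaerobic control plate. QC strains were included each run, and β-lactamase was detected by Cefinase disk.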

[2] = test system: Bacteroides thetaiotaomicron; assay: Antimicrobial activity against beta lactamase-positive Bacteroides thetaiotaomicron isolated from intra-abdominal infection and pelvic inflammatory disease patients after 48 hrs by agar dilution method; how it was run: as §1
Bacteroides fragilis [3] = assay: Antimicrobial activity against beta lactamase-positive Bacteroides fragilis isolated from intra-abdominal infection and pelvic inflammatory disease patients after 48 hrs by time kill analysis
How it was run: (§2)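 The MIC was read by inspecting macrodilution time-kill tubes. Vials held prereduced brucella broth with 5% laked horse blood cells, hemin 5 μg/ml and vitamin K1 1 μg/ml. Final inoculum was 10^6–10^7 CFU/ml, prepared inside the anaerobe chamber. Vials were incubated 48 h at 35°C in a shaking water bath.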

Prevotella intermedia [4] = assay: Antimicrobial activity against beta lactamase-positive Prevotella intermedia isolated from intra-abdominal infection and pelvic inflammatory disease patients after 48 hrs by time kill analysis; how it was run: as §2
Finegoldia magna [5] = assay: Antimicrobial activity against beta lactamase-positive Finegoldia magna isolated from intra-abdominal infection and pelvic inflammatory disease patients after 48 hrs by time kill analysis; how it was run: as §2
Fusobacterium nucleatum [6] = assay: Antimicrobial activity against beta lactamase-positive Fusobacterium nucleatum isolated from intra-abdominal infection and pelvic inflammatory disease patients after 48 hrs by time kill analysis; how it was run: as §2
Clostridium perfringens [7] = assay: Antimicrobial activity against Clostridium perfringens isolated from intra-abdominal infection and pelvic inflammatory disease patients after 48 hrs by time kill analysis
How it was run: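 Macrodilution in prereduced brucella broth with 5% laked horse blood cells, 5 μg/ml hemin and 1 μg/ml vitamin K1. Final inoculum 10^6 to 10^7 CFU/ml, prepared inside the anaerobe chamber. Vials incubated 48 h at 35°C in a shaking water bath. MIC read by inspecting the time-kill tubes, alongside an antibiotic-free growth control.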

Bacteroides ovatus = assay: Antimicrobial activity against beta lactamase-positive Bacteroides ovatus isolated from intra-abdominal infection and pelvic inflammatory disease patients after 48 hrs by agar dilution method; how it was run: as §1
Phocaeicola vulgatus = assay: Antimicrobial activity against beta lactamase-positive Bacteroides vulgatus isolated from intra-abdominal infection and pelvic inflammatory disease patients after 48 hrs by agar dilution method; how it was run: as §1
[8] = test system: Parabacteroides distasonis; assay: Antimicrobial activity against beta lactamase-positive Bacteroides distasonis isolated from intra-abdominal infection and pelvic inflammatory disease patients after 48 hrs by agar dilution method; how it was run: as §1
Prevotella bivia = assay: Antimicrobial activity against beta lactamase-positive Prevotella bivia isolated from intra-abdominal infection and pelvic inflammatory disease patients after 48 hrs by agar dilution method; how it was run: as §1
Prevotella disiens = assay: Antimicrobial activity against beta lactamase-positive Prevotella disiens isolated from intra-abdominal infection and pelvic inflammatory disease patients after 48 hrs by agar dilution method; how it was run: as §1
Prevotella intermedia [9] = assay: Antimicrobial activity against beta lactamase-positive Prevotella intermedia isolated from intra-abdominal infection and pelvic inflammatory disease patients after 48 hrs by agar dilution method; how it was run: as §1
Prevotella nigrescens = assay: Antimicrobial activity against beta lactamase-positive Prevotella nigrescens isolated from intra-abdominal infection and pelvic inflammatory disease patients after 48 hrs by agar dilution method; how it was run: as §1
[10] = test system: Prevotella melaninogenica; assay: Antimicrobial activity against beta lactamase-positive Prevotella melaninogenica isolated from intra-abdominal infection and pelvic inflammatory disease patients after 48 hrs by agar dilution method; how it was run: as §1
Prevotella denticola = assay: Antimicrobial activity against beta lactamase-positive Prevotella denticola isolated from intra-abdominal infection and pelvic inflammatory disease patients after 48 hrs by agar dilution method; how it was run: as §1
Prevotella corporis = assay: Antimicrobial activity against beta lactamase-positive Prevotella corporis isolated from intra-abdominal infection and pelvic inflammatory disease patients after 48 hrs by agar dilution method; how it was run: as §1
Prevotella buccae = assay: Antimicrobial activity against beta lactamase-positive Prevotella buccae isolated from intra-abdominal infection and pelvic inflammatory disease patients after 48 hrs by agar dilution method; settings: Segatella buccae; how it was run: as §1
[11] = test system: Porphyromonas asaccharolytica; assay: Antimicrobial activity against Porphyromonas asaccharolyticus isolated from intra-abdominal infection and pelvic inflammatory disease patients after 48 hrs by agar dilution method; how it was run: as §1
Porphyromonas gingivalis = assay: Antimicrobial activity against Porphyromonas gingivalis isolated from intra-abdominal infection and pelvic inflammatory disease patients after 48 hrs by agar dilution method; how it was run: as §1
Porphyromonas levii = assay: Antimicrobial activity against Porphyromonas levii isolated from intra-abdominal infection and pelvic inflammatory disease patients after 48 hrs by agar dilution method; how it was run: as §1
Fusobacterium nucleatum [12] = assay: Antimicrobial activity against beta lactamase-positive Fusobacterium nucleatum isolated from intra-abdominal infection and pelvic inflammatory disease patients after 48 hrs by agar dilution method; how it was run: as §1
[13] = test system: Fusobacterium necrophorum; assay: Antimicrobial activity against Fusobacterium necrophorum isolated from intra-abdominal infection and pelvic inflammatory disease patients after 48 hrs by agar dilution method; how it was run: as §1
Fusobacterium varium = assay: Antimicrobial activity against Fusobacterium varium isolated from intra-abdominal infection and pelvic inflammatory disease patients after 48 hrs by agar dilution method; how it was run: as §1
Fusobacterium mortiferum = assay: Antimicrobial activity against beta lactamase-positive Fusobacterium mortiferum isolated from intra-abdominal infection and pelvic inflammatory disease patients after 48 hrs by agar dilution method; how it was run: as §1
Finegoldia magna [14] = assay: Antimicrobial activity against Finegoldia magna isolated from intra-abdominal infection and pelvic inflammatory disease patients after 48 hrs by agar dilution method; how it was run: as §1
Parvimonas micra = assay: Antimicrobial activity against Micromonas micros isolated from intra-abdominal infection and pelvic inflammatory disease patients after 48 hrs by agar dilution method; how it was run: as §1
[15] = test system: Peptostreptococcus anaerobius; assay: Antimicrobial activity against Peptostreptococcus anaerobius isolated from intra-abdominal infection and pelvic inflammatory disease patients after 48 hrs by agar dilution method; how it was run: as §1
Anaerococcus prevotii = assay: Antimicrobial activity against Anaerococcus prevotii isolated from intra-abdominal infection and pelvic inflammatory disease patients after 48 hrs by agar dilution method; how it was run: as §1
Anaerococcus tetradius = assay: Antimicrobial activity against Anaerococcus tetradius isolated from intra-abdominal infection and pelvic inflammatory disease patients after 48 hrs by agar dilution method; how it was run: as §1
[16] = test system: Peptoniphilus asaccharolyticus; assay: Antimicrobial activity against Peptoniphilus asaccharolyticus isolated from intra-abdominal infection and pelvic inflammatory disease patients after 48 hrs by agar dilution method; how it was run: as §1
Clostridium perfringens [17] = assay: Antimicrobial activity against Clostridium perfringens isolated from intra-abdominal infection and pelvic inflammatory disease patients after 48 hrs by agar dilution method
How it was run: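 CLSI agar dilution on brucella blood agar supplemented with laked sheep blood, hemin and vitamin K. Inoculum about 1 × 10^5 CFU/spot, applied by Steers replicator. Plates incubated 48 h at 35°C in an anaerobic glove box. MIC is the concentration giving marked growth reduction versus the anaerobic control plate. Standard QC strains included in each run.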

Clostridioides difficile = assay: Antimicrobial activity against Clostridium difficile isolated from intra-abdominal infection and pelvic inflammatory disease patients after 48 hrs by agar dilution method; how it was run: as §1
[Clostridium] innocuum = Antimicrobial activity against Clostridium innocuum isolated from intra-abdominal infection and pelvic inflammatory disease patients after 48 hrs by agar dilution method; how it was run: as §1
Thomasclavelia ramosa = assay: Antimicrobial activity against Clostridium ramosum isolated from intra-abdominal infection and pelvic inflammatory disease patients after 48 hrs by agar dilution method; how it was run: as §1
[18] = test system: Paraclostridium bifermentans; assay: Antimicrobial activity against Clostridium bifermentans isolated from intra-abdominal infection and pelvic inflammatory disease patients after 48 hrs by agar dilution method; how it was run: as §1
[19] = test system: Enterocloster clostridioformis; assay: Antimicrobial activity against Clostridium clostridioforme isolated from intra-abdominal infection and pelvic inflammatory disease patients after 48 hrs by agar dilution method; how it was run: as §1
[20] = test system: Paeniclostridium sordellii; assay: Antimicrobial activity against Clostridium sordellii isolated from intra-abdominal infection and pelvic inflammatory disease patients after 48 hrs by agar dilution method; settings: Paraclostridium sordellii; how it was run: as §1
[21] = test system: Clostridium paraputrificum; assay: Antimicrobial activity against Clostridium paraputrificum isolated from intra-abdominal infection and pelvic inflammatory disease patients after 48 hrs by agar dilution method; how it was run: as §1
Clostridium cadaveris = assay: Antimicrobial activity against Clostridium cadaveris isolated from intra-abdominal infection and pelvic inflammatory disease patients after 48 hrs by agar dilution method; how it was run: as §1

CO/N=C(\C(=O)N[C@@H]1C(=O)N2C(C(=O)O)=C(CSc3nc(=O)c(O)nn3C)CS[C@H]12)c1csc(N)n1 [CEFTRIAXONE]
MIC50 (Bacteroides fragilis [1]): 64 µg/mL (≈ 115 µM)
MIC90 (Bacteroides fragilis [1]): > 128 µg/mL
MIC50 [2]: > 128 µg/mL
MIC90 [2]: > 128 µg/mL
MIC (Bacteroides fragilis [3]): 0.25 µg/mL (≈ 0.451 µM)
MIC (Prevotella intermedia [4]): 0.125 µg/mL (≈ 0.225 µM)
MIC (Finegoldia magna [5]): 8 µg/mL (≈ 14.4 µM)
MIC (Fusobacterium nucleatum [6]): 0.125 µg/mL (≈ 0.225 µM)
MIC (Clostridium perfringens [7]): 2 µg/mL (≈ 3.61 µM)
MIC50 (Bacteroides ovatus): 64 µg/mL (≈ 115 µM)
MIC90 (Bacteroides ovatus): > 128 µg/mL
MIC50 (Phocaeicola vulgatus): 16 µg/mL (≈ 28.9 µM)
MIC90 (Phocaeicola vulgatus): > 128 µg/mL
MIC50 [8]: 8 µg/mL (≈ 14.4 µM)
MIC90 [8]: > 128 µg/mL
MIC50 (Prevotella bivia): 8 µg/mL (≈ 14.4 µM)
MIC90 (Prevotella bivia): 64 µg/mL (≈ 115 µM)
MIC50 (Prevotella disiens): 2 µg/mL (≈ 3.61 µM)
MIC90 (Prevotella disiens): 64 µg/mL (≈ 115 µM)
MIC50 (Prevotella intermedia [9]): 4 µg/mL (≈ 7.21 µM)
MIC90 (Prevotella intermedia [9]): 64 µg/mL (≈ 115 µM)
MIC50 (Prevotella nigrescens): 4 µg/mL (≈ 7.21 µM)
MIC90 (Prevotella nigrescens): 16 µg/mL (≈ 28.9 µM)
MIC50 [10]: 4 µg/mL (≈ 7.21 µM)
MIC90 [10]: 16 µg/mL (≈ 28.9 µM)
MIC50 (Prevotella denticola): 4 µg/mL (≈ 7.21 µM)
MIC90 (Prevotella denticola): 64 µg/mL (≈ 115 µM)
MIC50 (Prevotella corporis): 4 µg/mL (≈ 7.21 µM)
MIC90 (Prevotella corporis): 32 µg/mL (≈ 57.7 µM)
MIC50 (Prevotella buccae): 0.25 µg/mL (≈ 0.451 µM)
MIC90 (Prevotella buccae): 4 µg/mL (≈ 7.21 µM)
MIC [11]: ≤ 0.125 µg/mL
MIC (Porphyromonas gingivalis): ≤ 0.125 µg/mL
MIC (Porphyromonas levii): ≤ 0.125 µg/mL
MIC50 (Fusobacterium nucleatum [12]): 0.25 µg/mL (≈ 0.451 µM)
MIC90 (Fusobacterium nucleatum [12]): 0.5 µg/mL (≈ 0.902 µM)
MIC50 [13]: ≤ 0.125 µg/mL
MIC90 [13]: 0.5 µg/mL (≈ 0.902 µM)
MIC50 (Fusobacterium varium): 4 µg/mL (≈ 7.21 µM)
MIC90 (Fusobacterium varium): 8 µg/mL (≈ 14.4 µM)
MIC50 (Fusobacterium mortiferum): 0.25 µg/mL (≈ 0.451 µM)
MIC90 (Fusobacterium mortiferum): ≥ 128 µg/mL
MIC50 (Finegoldia magna [14]): 8 µg/mL (≈ 14.4 µM)
MIC90 (Finegoldia magna [14]): 8 µg/mL (≈ 14.4 µM)
MIC (Parvimonas micra): ≤ 0.125 µg/mL
MIC50 (Parvimonas micra): ≤ 0.125 µg/mL
MIC90 (Parvimonas micra): 1 µg/mL (≈ 1.8 µM)
MIC [15]: 0.5 µg/mL (≈ 0.902 µM)
MIC50 [15]: 0.5 µg/mL (≈ 0.902 µM)
MIC90 [15]: 16 µg/mL (≈ 28.9 µM)
MIC (Anaerococcus prevotii): ≤ 0.125 µg/mL
MIC (Anaerococcus tetradius): 0.25 µg/mL (≈ 0.451 µM)
MIC50 (Anaerococcus tetradius): 0.25 µg/mL (≈ 0.451 µM)
MIC [16]: ≤ 0.125 µg/mL
MIC50 [16]: ≤ 0.125 µg/mL
MIC90 [16]: 1 µg/mL (≈ 1.8 µM)
MIC50 (Clostridium perfringens [17]): 2 µg/mL (≈ 3.61 µM)
MIC90 (Clostridium perfringens [17]): 4 µg/mL (≈ 7.21 µM)
MIC50 (Clostridioides difficile): 64 µg/mL (≈ 115 µM)
MIC90 (Clostridioides difficile): 64 µg/mL (≈ 115 µM)
MIC50 ([Clostridium] innocuum): 16 µg/mL (≈ 28.9 µM)
MIC50 (Thomasclavelia ramosa): 0.5 µg/mL (≈ 0.902 µM)
MIC [18]: 0.25 µg/mL (≈ 0.451 µM)
MIC [19]: 64 µg/mL (≈ 115 µM)
MIC [20]: 0.25 µg/mL (≈ 0.451 µM)
MIC [21]: 4 µg/mL (≈ 7.21 µM)
MIC (Clostridium cadaveris): 4 µg/mL (≈ 7.21 µM)
